Results published in ChEMBL document CHEMBL3822410, “Novel substituted isoxazole FXR agonists with cyclopropyl, hydroxycyclobutyl and hydroxyazetidinyl linkers: Understanding and improving key determinants of pharmacological properties” (Bioorg Med Chem Lett, 2016).
pEC50: −log10 of the molar value. Values after ≈ are worked out from the molar mass of the structure shown. Active and inactive are the calls of the source. The rule behind the calls is not given here.

What was measured:
[1] = target: T1, Bile acid receptor (Homo sapiens, UniProt Q96RI1); assay: Agonist activity at GST-tagged FXR LBD (187 to 472 residues) (unknown origin) assessed as FXR interaction with b-CPSSHSSLTERHKILHRLLQEGSPS-COOH by FRET assay
T1 sequence (Q96RI1 whole entry): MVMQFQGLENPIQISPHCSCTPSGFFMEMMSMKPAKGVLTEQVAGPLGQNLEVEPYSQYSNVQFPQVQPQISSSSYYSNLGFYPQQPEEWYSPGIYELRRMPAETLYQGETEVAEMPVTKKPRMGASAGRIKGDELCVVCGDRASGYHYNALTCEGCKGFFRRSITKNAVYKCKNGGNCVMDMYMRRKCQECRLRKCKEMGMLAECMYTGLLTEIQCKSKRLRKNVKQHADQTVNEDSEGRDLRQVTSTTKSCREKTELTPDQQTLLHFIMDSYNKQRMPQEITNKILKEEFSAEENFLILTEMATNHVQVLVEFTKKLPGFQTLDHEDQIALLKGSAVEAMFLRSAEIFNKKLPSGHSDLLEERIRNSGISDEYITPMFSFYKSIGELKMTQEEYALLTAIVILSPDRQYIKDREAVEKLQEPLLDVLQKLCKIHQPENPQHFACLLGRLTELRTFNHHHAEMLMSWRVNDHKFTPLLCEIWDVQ

[2] = target: T2, Bile acid receptor (Homo sapiens) (UniProt Q96RI1); assay: Agonist activity at GST-tagged FXR LBD (187 to 472 residues) (unknown origin) assessed as FXR interaction with b-CPSSHSSLTERHKILHRLLQEGSPS-COOH by FRET assay relative to GW4064
T2 sequence (whole entry): T1 sequence (Q96RI1 whole entry)

[3] = target: T1, Bile acid receptor; assay: Agonist activity at C-terminal Gal4-tagged human FXR (187 to 472 residues) expressed in HEK-293 cells co-expressing pFRluc by mammalian one hybrid assay; assay type: cell-based, HEK293
How it was run: (§1)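 Transient transfection of HEK293 cells with Gal4 DBD–human FXR LBD (187–472) chimera under CMV promoter plus pFRluc Gal4-driven firefly luciferase reporter. Cells treated with serial compound dilutions. EC50 from at least three experiments; efficacy is extrapolated maximum signal of the dose-response, GW4064 set to 100%.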

[4] = target: T2, Bile acid receptor (Homo sapiens); assay: Agonist activity at C-terminal Gal4-tagged human FXR (187 to 472 residues) expressed in HEK-293 cells co-expressing pFRluc by mammalian one hybrid assay relative to GW4064; assay type: cell-based; conditions: HEK293; how it was run: as §1
[5] = Aqueous solubility of the compound; assay type: physicochemical; conditions: buffer
[6] = Permeability of the compound assessed as compound influx measured after 16 hrs by PAMPA assay; assay type: ADME
How it was run: (§2)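 PAMPA, 16 h at rt. Flux = [C_acceptor/(C_donor + C_acceptor)] × 100 × 2. Membrane enrichment = C_membrane × 2/(C_acceptor + C_donor), membrane phase extracted into a volume equal to the acceptor or donor compartment.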

[7] = Permeability of the compound assessed as compound enrichment in membrane compartment measured after 16 hrs by PAMPA assay relative to control; assay type: ADME; how it was run: as §2
[8] = target: T3, Nuclear receptor subfamily 1 group I member 2 (Homo sapiens, UniProt O75469); assay: Agonist activity at PXR (unknown origin) up to 5 uM
T3 sequence (O75469 whole entry): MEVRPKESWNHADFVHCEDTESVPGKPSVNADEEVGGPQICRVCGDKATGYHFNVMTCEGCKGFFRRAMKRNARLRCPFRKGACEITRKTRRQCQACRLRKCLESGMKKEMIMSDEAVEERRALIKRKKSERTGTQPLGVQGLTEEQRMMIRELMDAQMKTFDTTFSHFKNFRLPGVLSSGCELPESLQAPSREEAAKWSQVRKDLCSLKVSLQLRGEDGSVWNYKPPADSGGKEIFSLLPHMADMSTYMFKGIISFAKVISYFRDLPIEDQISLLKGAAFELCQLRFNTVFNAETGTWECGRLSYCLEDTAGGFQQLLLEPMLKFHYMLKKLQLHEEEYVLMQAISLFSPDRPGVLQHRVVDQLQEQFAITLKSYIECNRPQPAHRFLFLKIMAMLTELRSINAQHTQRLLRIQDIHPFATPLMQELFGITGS

[9] = test system: Mus musculus; assay: Reduction in total cholesterol level in high fat diet enriched with cholesterol fed C57BL/6J mouse plasma at 10 mg/kg, po through gavage for 10 days measured after 4 hrs of final dosage relative to vehicle treated-control; assay type: functional, organism-based
How it was run: (§3)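 C57BL/6J mice pre-fed and kept on high fat diet (60% kcal fat) with 1% (w/w) cholesterol; 10 mg/kg by oral gavage for 10 days. Plasma total cholesterol and triglycerides taken at sacrifice 4 h after final dose, expressed as % change versus vehicle group.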

[10] = Oral bioavailability in C57BL/6J mouse at 5 mg/kg; assay type: ADME, organism-based; conditions: in vivo
How it was run: (§4)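 Mice dosed 5 mg/kg orally and 1 mg/kg intravenously; bioavailability from both arms, all other parameters (AUC, Cmax, T1/2, Cl/F, Vd/F) calculated from the oral arm.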

[11] = Half life in C57BL/6J mouse at 5 mg/kg, po and 1 mg/kg, iv; assay type: ADME, organism-based; conditions: in vivo; how it was run: as §4
[12] = Apparent oral clearance in C57BL/6J mouse at 5 mg/kg; assay type: ADME, organism-based; conditions: in vivo; how it was run: as §4
[13] = Apparent oral volume of distribution in C57BL/6J mouse at 5 mg/kg; assay type: ADME, organism-based; conditions: in vivo; how it was run: as §4
[14] = AUC in C57BL/6J mouse at 5 mg/kg, po and 1 mg/kg, iv; assay type: ADME, organism-based; conditions: in vivo; how it was run: as §4
[15] = Cmax in C57BL/6J mouse at 5 mg/kg, po and 1 mg/kg, iv; assay type: ADME, organism-based; conditions: in vivo; how it was run: as §4
[16] = test system: Mus musculus; assay: Reduction in total triglyceride level in high fat diet enriched with cholesterol fed C57BL/6J mouse plasma at 10 mg/kg, po through gavage for 10 days measured after 4 hrs of final dosage relative to vehicle treated-control; assay type: functional, organism-based; how it was run: as §3

O=C(O)c1cncc(N2CC(O)(c3ccc(OCc4c(-c5c(Cl)cccc5Cl)noc4C4CC4)cc3Cl)C2)c1
pEC50 [1]: 8.15 | Efficacy [2]: 102% | pEC50 [3]: 6.26 | Efficacy [4]: 71% | solubility [5]: 197 µM (≈ 116 µg/mL) | permeability [6]: 35% | fold change (FC) [7]: 3 | Activity [8]: Not Active

CC(C)n1nc(C(=O)O)cc1[C@H]1C[C@](O)(c2ccc(OCc3c(-c4c(Cl)cccc4Cl)noc3C3CC3)cc2Cl)C1
Activity [9]: Active | bioavailability [10]: 18% | half-life [11]: 36 min | CL/F [12]: 16 mL/min/kg | Vd/F [13]: 0.8 L/kg | AUC [14]: 960 ng·h/mL | pEC50 [1]: 8.05 | Efficacy [2]: 100% | pEC50 [3]: 6.96 | Efficacy [4]: 78% | solubility [5]: 171 µM (≈ 105 µg/mL) | permeability [6]: 46% | fold change (FC) [7]: 11 | Cmax [15]: 1470 ng/mL | Activity [16]: Active | Activity [8]: Not Active
